ALR H2O2 inh – inhibitors of human ALR sulfhydryl oxidase, primary screen, biochemical, H2O2 detection, HRP-luminol luminescence, single point; purified ALR, DTT oxidation; inhibition, % (test concentration not listed); 290,000 compounds, 3.8% hits; FAD-linked sulfhydryl oxidase ALR (Homo sapiens), P55789;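 active = mean replicate inhibition above about 79%, with every replicate also reaching it, limit read from the data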
Target sequence (P55789 whole entry, looked up): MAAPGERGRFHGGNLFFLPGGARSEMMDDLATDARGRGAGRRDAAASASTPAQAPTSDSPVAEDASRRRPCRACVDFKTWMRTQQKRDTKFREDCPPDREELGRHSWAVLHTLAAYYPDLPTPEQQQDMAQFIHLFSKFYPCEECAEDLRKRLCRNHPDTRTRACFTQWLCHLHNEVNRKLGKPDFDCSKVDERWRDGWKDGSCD
Glyco luc inh – increase of ERlucT glycosylation luciferase signal, primary screen, N-linked glycosylation inhibitor project, D54 ERlucT cells, luminescence, set 2 | D54 ERlucT glycosylation luciferase reporter, 24 h; percent of 100 nM tunicamycin response | reporter increase, % at 12.5 µM | 360,000 compounds, 0.23% hits | AID 588692, 2011;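 active = mean luciferase reporter signal, scaled so untreated is 0 and the glycosylation-blocking control 100, at or above a set limit in every replicate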;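 note: luciferase carries N-glycosylation sites so blocking glycosylation raises the light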
T cell modulator – modulators of CD8 T cell-vesicle binding, primary screen, mouse 2C CD8+ T cells, flow cytometry; response (vesicle binding), % at 7 µM; 330,000 compounds, 0.068% hits; AID 2052, 2009; 2C CD8+ T cell-vesicle binding; hits give low values;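 active = response, share of CD8 T cells binding vesicles, and their 90th percentile fluorescence all below set limits, cut at about 80% in these data, passing the limit was not always enough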;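 note: values below 100% mean blocked vesicle binding to the CD8+ T cells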
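Test system: purified 2C TCR transgenic mouse naive CD8+ T cells. Probe or stimulus: QL9-peptide-loaded Drosophila micro-vesicles bearing Ld, ICAM-1 and B7-1. Incubation: binding step 1.5 h, 37 °C, antibody labelling 20 min, ice. Measured by: flow cytometry of vesicle-bound cells.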
Hits are given with their value; 0 = inactive; - = no result given. The full list was thinned out, with hits kept by preference.

SMILES	ALR H2O2 inh	Glyco luc inh	T cell modulator
CNc1nnc(SCC(=O)c2c(N)n(C3CC3)c(=O)[nH]c2=O)s1	-	0	-
COc1ccc(NC(=O)CSCC(=O)NCc2ccco2)cc1	0	0	0
CCCCn1c(=O)[nH]c(=O)c2c1nc(-c1cc(Cl)c(OC)c(OC)c1)n2C	0	0	0
O=[N+]([O-])c1cc(F)cc(F)c1Nc1cc(F)cc(F)c1	-	0	-
CC(C)c1ccc(O)c(NC(=O)c2cccnc2)c1	89	0	0
Cc1cc(C(=O)N2CCCC(Nc3ccc(C(C)C)cc3)C2)nn1C (stereo not drawn)	99	0	0
Cc1csc(=O)n1CC(=O)OC(C)C(=O)Nc1cccc(Cl)c1 (stereo not drawn)	0	0	0
O=P(C(=S)Nc1ccccc1Cl)(c1ccccc1)c1ccccc1	-	0	-
N#Cc1c(N)sc2c1CCCCCC2	99	0	0
CCc1cccc(C)c1NC(=O)CSc1nc(C)c(C)o1	0	0	0
O=C(O)CCCCCNC(=O)OCC1c2ccccc2-c2ccccc21	0	0	0
O=C(CSc1ccccc1)Nc1ccc2c(c1)OCO2	-	0	0
O=C(NCCCn1ccnc1)C(=O)NCC(c1ccco1)N1CCN(c2ccc(F)cc2)CC1 (stereo not drawn)	98.2	0	0
CN(C)C1CCCCC=CC(=O)NC1 (stereo not drawn)	-	0	-
CC(CC(=O)Nc1nnc(CC(C)(C)C)s1)c1ccccc1 (stereo not drawn)	0	0	0
Cc1ccc(CNCC(=O)Nc2ccc(N3CCOCC3)cc2)cc1	99	0	0
S=c1[nH]c2ccccc2n2c(=S)[nH]nc12	99	0	0
Oc1ccc(N2CCN(CC(O)c3ccccc3)CC2)cc1 (stereo not drawn)	99	0	0
CC(=O)c1cccc(-c2ccnc3c2CC(C(=O)Nc2ccc(C(C)C)cc2)O3)c1 (stereo not drawn)	-	0	-
CN(C(=O)COC(=O)c1ccccc1C(=O)N1CCN(c2ccccc2)CC1)c1ccccc1	0	0	0
O=C(NCCCN1CCN(CCCNC(=O)c2ccccc2F)CC1)c1ccccc1F	0	0	0
CCOC(=O)c1cccc(NC(=O)C2CCCN(S(=O)(=O)c3c(C)nn(C)c3C)C2)c1 (stereo not drawn)	0	0	0
O=C(NNc1ccnc2cc(Cl)ccc12)C1CCCCC1	0	0	0
CC(=O)c1ccc(N2CCN(CC(O)COCc3ccco3)CC2)cc1 (stereo not drawn)	0	0	0
S=C(Nc1nc2c(s1)CCCC2)NC1CC1	86	0	0
SMILES	ALR H2O2 inh	Glyco luc inh	T cell modulator
CC1(C)CC(=O)C2=C(C1)Nc1cc3c(cc1C2c1ccc(F)cc1)OCO3 (stereo not drawn)	98	0	0
COc1cc(CNc2ccc3[nH]c(=O)[nH]c3c2)cc(Cl)c1OCC(=O)NC(C)(C)C	98	0	0
C=CCNC(=S)/C(=C(/[O-])c1ccc([N+](=O)[O-])cc1)[n+]1ccccc1	0	0	0
Cc1ccc(-n2c(=O)[nH]c3c(oc4ccccc43)c2=O)cc1	0	0	0
Cc1cc(C)cc(OCC(=O)NCCc2nc3ccccc3[nH]2)c1	0	0	0
O=C1OCCC1=COCCCCCCOC=C1CCOC1=O	-	0	-
CN(C(=O)CSc1ncccn1)C1CCS(=O)(=O)C1 (stereo not drawn)	-	0	0
CC(C)(C)OC(=O)N1CCN(C(=O)c2nc[nH]c2C(=O)N2CCN(c3ccccc3)CC2)CC1	0	0	0
Cc1c(NS(=O)(=O)c2ccc3nc(COc4ccccc4Cl)[nH]c3c2)c(=O)n(-c2ccccc2)n1C	99	0	0
CC(=O)c1c(C)[nH]c(C(=O)OC(C)C(=O)NC2CCCCC2)c1C (stereo not drawn)	-	0	-
COc1ccc(CN2C(=O)c3cccnc3C2=O)cc1S(=O)(=O)N1CCOc2ccc(C)cc21	0	0	0
C#CCOC(=O)c1ccccc1C(=O)OCC#C	0	0	0
CCCCN(C=O)c1c(CC)nc2c(OCc3ccc(Cl)cc3Cl)cccn12	-	0	-
O=C(C1CCN(S(=O)(=O)c2ccc(Br)s2)CC1)N1CCCCC1	0	0	0
Cc1cc(C)nc(Nc2ccc(O)cc2)n1	100	0	0
Cc1ccc(-c2nc(CS(=O)(=O)CC(=O)NC3CCCCCC3)c(C)o2)cc1	0	0	0
COc1ccccc1NC(=O)c1ccccc1NC(=O)c1cccs1	0	0	0
O=C(O)/C=C\C(=O)Nc1ccccc1C#Cc1ccc(Br)cc1	98	0	0
COc1ccc(Cn2ccnc2)cc1Br	0	0	0

Screening data (PubChem)
